ERAP1 inh: human ERAP1 aminopeptidase inhibitors, primary screen, biochemical, single point, plate reader; Endoplasmic reticulum aminopeptidase 1 (Homo sapiens), Q9NZ08; recombinant ERAP1, Leu-AMC fluorescence, 60 min; inhibition, % at 10.7 µM; 340,000 compounds, 0.15% hits;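 active means mean replicate inhibition of at least 30%, or all replicates individually reaching that 30% level; inactive means mean below 30% and not every replicate reaching it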
Ecoli rRNA inh: reduced GFP signal of wild-type E. coli, primary screen, bacterial rRNA inhibitor project, GFP/RFP fluorescence, OD600, single point; E. coli WT GFP vs humanized-ribosome RFP mutants, 24 h; hits give low values; DMSO median 0, no signal -100; GFP signal change (wild-type ribosome), % (concentration not given with the values); 350,000 compounds, 1.6% hits; AID 720706, 2013;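 active means significant combined selectivity score with lowered wild-type GFP, culture density cut under 30%, mutant RFP and density less affected; inactive means any of these conditions unmet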
F508del corr: F508del CFTR correction, initial screen, CFBE line, single point. AID 720511, 2013. 350,000 compounds, 0.36% hits. CFBE cells, YFP halide quenching; stimulated with forskolin plus potentiator P3; % fluorescence drop versus neutral controls. activity (quench increase), % at 7.58 µM;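 active means mean added fluorescence quench of at least 8% versus neutral control, with both replicates also reaching 8%; inconclusive means only one of the mean or replicate conditions met; inactive means mean below 8% and not both replicates reaching 8%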;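 further: cells transiently co-express mutant CFTR-F508del with the halide-sensitive YFP; corrector assay measuring rescue of mutant channel to the surface after 24 h compound exposure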
SIRT5 inh: SIRT5 desuccinylase inhibitors, primary screen, biochemical, fluorescence imaging, single point, set 5. NAD-dependent protein deacylase sirtuin-5, mitochondrial (Homo sapiens), Q9NXA8. Purified SirT5, succinyl-peptide AMC, trypsin-coupled fluorescence. inhibition, % at 15 µM. 330,000 compounds, 1.1% hits; in the data active means inhibition above about 15%; inconclusive means no clear call, values can overlap the other calls
Target sequence (Q9NXA8 whole entry, looked up): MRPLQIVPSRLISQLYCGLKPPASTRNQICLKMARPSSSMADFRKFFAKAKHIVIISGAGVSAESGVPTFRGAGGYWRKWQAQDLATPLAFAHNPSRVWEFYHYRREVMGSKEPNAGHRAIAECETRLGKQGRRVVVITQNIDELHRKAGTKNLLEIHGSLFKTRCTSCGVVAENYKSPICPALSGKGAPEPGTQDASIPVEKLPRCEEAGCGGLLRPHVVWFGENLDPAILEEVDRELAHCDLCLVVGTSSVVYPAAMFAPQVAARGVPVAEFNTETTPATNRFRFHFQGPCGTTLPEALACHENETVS
S100A4 MyoIIA: inhibitors of S100A4-myosin IIA peptide binding, primary screen, biochemical, fluorescence polarization, TAMRA-MyoIIA peptide; Protein S100-A4 (Homo sapiens), P26447; inhibition, % at 10.7 µM; 360,000 compounds, 0.14% hits; AID 652163, 2013;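 active means mean inhibition of at least 70% across replicates, with every replicate also reaching that level; inconclusive means mean inhibition reaches 70% but some replicates fall short; inactive means mean inhibition below 70%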
Target sequence (P26447 whole entry, looked up): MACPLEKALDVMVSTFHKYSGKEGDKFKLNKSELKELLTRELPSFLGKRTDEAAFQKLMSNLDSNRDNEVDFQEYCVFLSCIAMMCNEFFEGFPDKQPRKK
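Compound dosing: one dose per compound; test system: human S100A4 monomer with TAMRA-labelled myosin IIA peptide; probe or stimulus: TAMRA-labelled myosin IIA heavy-chain peptide probe, 5 nM; medium: HEPES buffer with Ca2+, pH 7.2; schedule: 5 min incubation before reading; benchmarks: neutral control DMSO, positive control TFP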
AID977621: growth inhibition of wild-type GFP E. coli, dose response, H69 mutant RFP, cherry-pick; shares compounds with Ecoli rRNA inh; E. coli wild-type GFP strain growth, fluorescence, 24 h; activity change, negative = inhibition at 50 µM; 1,900 tested, under 10 active;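 active means Wild-type ribosome reporter drop at least double the humanized mutant ribosome reporter drop, growth loss under a set limit; inconclusive means no clear call, values can overlap the other calls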;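 further: wild-type GFP and H69 mutant RFP strains grown together 50/50 in each well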
AID977628: E. coli growth inhibition, wild-type GFP versus h24 humanized RFP strain, dose response, h24 mutant RFP vs wild-type GFP, cherry-pick; shares compounds with Ecoli rRNA inh; E. coli WT GFP strain growth, fluorescence, 24 h; activity change, negative = inhibition at 50 µM; 1,900 tested, under 10 active; AID 977628, 2014;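 active means compound lowering the normal-ribosome reporter at least twice as much as the humanized-ribosome reporter, growth loss under a set limit; inconclusive means no clear call, values can overlap the other calls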;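 further: wild-type GFP and h24 humanized RFP strains co-cultured 1 to 1 per well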
Numbers stand for hits; n = inactive; u = inconclusive; x = not tested or not shown. Shown are actives, neighbours in structure and some others; about 3.1% of the full set was active somewhere.

SMILES	ERAP1 inh	Ecoli rRNA inh	F508del corr	SIRT5 inh	S100A4 MyoIIA	AID977621	AID977628
Cc1ccc(S(=O)(=O)NCc2c(-c3ccccc3)noc2C)cc1	n	-23.2	n	n	n	n	n
CC(=O)Nc1ccc(S(=O)(=O)Nc2cccc(-c3nc4cc(C)ccc4o3)c2)cc1	x	-18	11	n	n	n	x
CCOc1ccc(/C=C2\SC(=S)N(C(C(=O)O)c3ccccc3)C2=O)cc1OC (stereo unspecified)	n	n	n	n	n	x	x
O=C(C[C@@H]1C=C[C@H](NC(=O)Nc2cc(F)ccc2F)[C@H](CO)O1)Nc1ccc(-c2ccccc2)cc1	n	n	n	n	n	x	x
CO[C@H]1CN(C)C(=O)c2ccc(NS(C)(=O)=O)cc2OC[C@@H](C)N(CCC(F)(F)F)C[C@@H]1C	n	n	n	n	n	x	x
C[C@@H]1CCCCO[C@@H](CN(C)C(=O)CCCN(C)C)[C@H](C)CN([C@H](C)CO)C(=O)c2cc(NC(=O)Nc3cccc4ccccc34)ccc2O1	n	n	n	n	n	n	u
O=C(Nc1ccccc1)[C@H]1[C@H](CO)[C@H]2Cn3c(cccc3=O)[C@H]2N1C(=O)C1CCC1	n	n	n	n	n	x	x
COc1ccc(-n2nnnc2SCC(=O)N2CCOCC2)cc1	x	n	n	x	n	x	x
NC(=O)c1ccsc1NC(=O)COC(=O)Cc1ccc(F)cc1	n	-19.5	n	x	n	u	n
Cc1cccc(NC(=O)COc2cccc3c2CCNC3=O)c1	n	-18	n	x	n	n	n
COc1ccc(OC)c(NC(=O)COC(=O)C2CCN(C(=O)c3ccc(Cl)cc3)CC2)c1	n	-27	n	n	n	n	x
COc1ccc(-c2nc(NC(C)=O)sc2-c2ccccc2)cc1	n	-17.8	n	n	n	n	x
CN1CCN(C(=O)C[C@@H]2CC[C@H](NC(=O)c3ccc4c(c3)OCO4)[C@@H](CO)O2)CC1	n	n	n	n	n	x	x
CCn1c(CNC(=O)c2ccccc2F)cc2cc(C)ccc21	n	-20	n	n	n	u	x
C[C@H](CO)N1C[C@H](C)[C@@H](CN(C)C(=O)Cc2ccccc2)OCCCC[C@H](C)Oc2ccc(NS(C)(=O)=O)cc2C1=O	x	n	n	x	x	x	x
C[C@@H]1CCCCO[C@H](CN(C)S(=O)(=O)c2ccc(Cl)cc2)[C@H](C)CN([C@H](C)CO)C(=O)c2cc(NC(=O)C3CCCCC3)ccc2O1	n	n	n	n	n	x	x
Cc1ccc(S(=O)(=O)N[C@@H]2CC[C@@H](CCn3cc(C4CCCC4)nn3)O[C@@H]2CO)cc1	n	n	n	n	n	x	x
CN(C(=O)COc1ccccc1C(=O)NCCOc1ccccc1)c1ccccc1	n	-19.0	x	x	n	n	x
NS(=O)(=O)c1ccc(Nc2c([N+](=O)[O-])cncc2[N+](=O)[O-])cc1	n	-37	n	n	n	x	u
C/C=C/c1ccc([C@H]2[C@@H](CO)N(C(=O)C3CCC3)C23CN(S(=O)(=O)CC)C3)cc1	n	n	n	n	n	x	x
Cn1cnc(CCNC(=O)C[C@@H]2CC[C@H]3[C@@H](COC[C@H](O)CN3C(=O)C3CC3)O2)c1	n	n	n	n	n	x	x
COc1ccc(-c2nc(NC(=O)c3ccccc3)sc2-c2ccc([N+](=O)[O-])cc2)cc1	n	n	n	n	n	x	x
NS(=O)(=O)c1ccc(CCNC(=O)CCCCCNc2nc(=S)[nH]c3ccccc23)cc1	n	-22.4	n	n	n	n	n
C(=C(c1ccccc1)c1ccccc1)c1ccccn1	n	-39	n	x	n	n	x
COc1cc(/C=C(\C#N)C(=O)Nc2cccc(C(=O)O)c2)ccc1OCc1ccc(F)cc1	n	n	n	n	n	x	x
SMILES	ERAP1 inh	Ecoli rRNA inh	F508del corr	SIRT5 inh	S100A4 MyoIIA	AID977621	AID977628
Cc1ccc(S(=O)(=O)NCC(=O)N/N=C/c2ccc(Cl)cc2Cl)cc1	n	n	n	x	n	x	x
CCN(Cc1ccccc1)C(=O)COC(=O)c1cc(Cl)nc(Cl)c1	n	-35	n	x	n	n	n
CC(/C=C1\SC(=S)N(CC(=O)O)C1=O)=C\c1ccccc1	n	n	n	n	n	x	x
COc1ccc(C2CC(=O)CCN2S(=O)(=O)c2ccc(C)cc2)cc1 (stereo unspecified)	n	-22	n	n	n	n	u
CC=Cc1ccc2n(c1=O)C[C@H]1[C@H](CO)[C@@H](C(=O)NCC3CC3)[C@@H]2N1Cc1ccccc1 (mixture of isomers)	n	n	n	n	n	x	x
C[C@@H]1CCCCO[C@H](CN(C)C(=O)NC2CCCCC2)[C@H](C)CN([C@@H](C)CO)C(=O)c2cc(NC(=O)CCCN(C)C)ccc2O1	n	n	n	n	n	x	x
COc1ccc(C(=O)NC(C(=O)N2CCN(C/C=C/c3ccccc3)CC2)C(C)C)cc1 (stereo unspecified)	n	n	n	x	n	x	x
Cc1nonc1C1CCCN1C(=O)c1cc(COc2ccc(F)cc2F)on1 (stereo unspecified)	n	-27	n	n	n	u	x
CCc1cccc(NC(=O)c2ccc3c(=O)n4c(nc3c2)CCCCC4)c1	n	-19	n	n	n	n	n
O=C1CCCN1c1ccc([N+](=O)[O-])cc1	n	-4.0	n	x	n	u	u
C[C@@H]1CN([C@H](C)CO)C(=O)c2cccc(NS(=O)(=O)c3cn(C)cn3)c2O[C@@H]1CN(C)Cc1ccccc1	n	n	n	n	n	x	x
Cc1cnc(C(=O)OCC(=O)c2ccc(-c3ccccc3)cc2)cn1	n	n	n	n	n	x	x
O=[N+]([O-])c1ccccc1Oc1ccc(Cl)c2cccnc12	n	-29	n	n	n	n	x
CO[C@H]1CN(C)C(=O)c2cc(NC(=O)Nc3ccc(Cl)cc3)ccc2OC[C@@H](C)N(C)C[C@@H]1C	n	n	n	n	n	x	x
Cc1cc2ccccn2c1C(=S)NC(=O)c1ccccc1	n	x	x	n	n	x	x
NS(=O)(=O)c1ccc(NC(=O)CCC(=O)O)cc1	n	-11	n	n	n	n	u
Cc1onc(-c2ccccc2Cl)c1C(=O)Nc1ccc(Cl)cn1	n	-22.4	n	n	n	n	n
CCCc1nn2c(N)c(/C=C3\C=Nc4ccccc43)c(=O)nc2s1	n	n	n	n	n	x	x
O=[N+]([O-])c1ccc(Cl)cc1NCc1cccnc1	n	-21	n	n	n	n	u
CC(=O)c1ccc(-c2cccc([C@H]3[C@@H]4C=CC[C@@H](C)[C@@H]4C(=O)N3Cc3ccccc3)c2)cc1	x	-19	n	n	n	n	n

Source: PubChem
